Test results from PMC11265520 (RSC Advances, 2024).
Read-outs that look alike come from different tables or passages of the source.

Assays:
hCA II = hCA II (Homo sapiens, UniProt P00918); experiment: Stopped flow CO2 hydrase assay, hCA II; type: biochemical
hCA XII = hCA XII (Homo sapiens, UniProt O43570); experiment: Stopped flow CO2 hydrase assay, hCA XII; type: biochemical
hCA I = hCA I (Homo sapiens, UniProt P00915); experiment: Stopped flow CO2 hydrase assay, hCA I; type: biochemical
hCA IX = hCA IX (Homo sapiens, UniProt Q16790); experiment: biochemical; type: biochemical
[1] = test system: breast cancer cells MCF-7; experiment: MTT antiproliferative assay, MCF-7 under normoxia and hypoxia; type: cell-based, human; details: for IC50: Homo sapiens; for HCR, hypoxic cytotoxicity ratio: IC50(N)/IC50(H): MCF-7; for antiproliferative activity, in words: MCF-7, Table 3
In short: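 MTT assay on MCF-7 cells grown in high-glucose DMEM with 10% FBS, penicillin and streptomycin at 37 °C and 5% CO2. Cells were seeded at 40 000 per well, and test compound (10 mM DMSO stock) was added after 24 h; controls got solvent. Cells were kept under normoxia (21% O2) or hypoxia (1% O2). IC50 is mean ± S.D. of 3 experiments; HCR = IC50(N)/IC50(H).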

NCI-H1975 = experiment: Antiproliferative assay, NCI-H1975; type: cell-based; details: Homo sapiens, NCI-H1975, read-out: IC50 NCI-H1975
[2] = test system: panel of tumor cell lines; experiment: Antiproliferative activity over the panel of tumor cell lines; type: cell-based, human; details: for IC50: Homo sapiens
Capan-1 = experiment: Antiproliferative assay, Capan-1; type: cell-based; details: Homo sapiens, CAPAN-1, read-out: IC50 Capan-1
DND-41 = experiment: Antiproliferative assay, DND-41; type: cell-based; details: Homo sapiens, DND41, read-out: IC50 DND-41
HCT-116 = experiment: Antiproliferative assay, HCT-116; type: cell-based; details: Homo sapiens, HCT-116, read-out: IC50 HCT-116
LN229 = experiment: Antiproliferative assay, LN229; type: cell-based; details: Homo sapiens, LN-229, read-out: IC50 LN229
K562 = experiment: Antiproliferative assay, K562; type: cell-based; details: Homo sapiens, K562, read-out: IC50 K562
Z138 = experiment: Antiproliferative assay, Z138; type: cell-based; details: Homo sapiens, Z-138, read-out: IC50 Z138
HL-60 = experiment: Antiproliferative assay, HL-60; type: cell-based; details: Homo sapiens, HL-60, read-out: IC50 HL-60
[3] = test system: CA IX and cleaved PARP expression in A431 cells; experiment: Immunoblotting of CA IX and cleaved PARP in A431 cells under hypoxia; type: cell-based; details: 24 h
In short: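 A431 cells grew 24 h, then received test compound or tirapazamine reference (30 μM) in fresh medium and were held 24 h in hypoxia; the control stayed in normoxia. Lysis buffer: Tris-HCl pH 7.5, Igepal, NaCl, EDTA, DTT, PMSF, orthovanadate, protease inhibitors. Protein was measured by Bradford. Blots: 10% reducing SDS-PAGE, nitrocellulose, milk/TBS-Tween block, primary antibodies overnight at 4 °C, GAPDH loading control, HRP anti-rabbit, ECL.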

A431 skin cancer cells = experiment: MTT assay, A431 cells in normoxia and hypoxia; type: cell-based; details: for IC50: Homo sapiens, A-431, 72 h
In short: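 A431 cells were cultured in high-glucose DMEM with 10% FBS and penicillin/streptomycin at 37 °C and 5% CO2, then seeded at 35 000 per well. After 24 h, test compound from a 10 mM DMSO stock was added, with solvent-only controls. Incubation lasted 72 h under normoxia or hypoxia (1% O2). Viability was read by MTT, with IC50 from the concentration-response curve.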

[4] = read-out: IC50 range over the tested tumor cell lines

Chain of hCA XII (O43570 25-354): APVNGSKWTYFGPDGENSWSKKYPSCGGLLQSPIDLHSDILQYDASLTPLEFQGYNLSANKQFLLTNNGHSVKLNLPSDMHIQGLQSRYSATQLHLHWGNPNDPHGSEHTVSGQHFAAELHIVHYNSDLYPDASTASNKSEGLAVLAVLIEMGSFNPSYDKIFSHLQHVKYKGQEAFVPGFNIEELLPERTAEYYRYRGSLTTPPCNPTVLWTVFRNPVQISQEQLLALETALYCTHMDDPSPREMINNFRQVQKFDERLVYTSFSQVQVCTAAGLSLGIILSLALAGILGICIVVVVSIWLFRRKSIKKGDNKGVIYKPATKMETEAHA
Chain of hCA I (P00915 whole entry): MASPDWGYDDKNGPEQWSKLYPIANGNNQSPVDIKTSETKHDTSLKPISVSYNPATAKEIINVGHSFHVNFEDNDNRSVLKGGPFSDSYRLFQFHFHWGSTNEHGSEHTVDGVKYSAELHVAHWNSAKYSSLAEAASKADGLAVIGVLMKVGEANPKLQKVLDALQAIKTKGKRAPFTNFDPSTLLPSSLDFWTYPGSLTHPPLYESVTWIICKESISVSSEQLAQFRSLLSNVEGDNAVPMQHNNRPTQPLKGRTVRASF

| SMILES | Ki (hCA II) [nM] | Ki (hCA XII) [nM] | Ki (hCA I) [nM] | Ki (hCA IX) [nM] | IC50 ([1]; MCF7, read-out: IC50 H) [nM] | IC50 ([1]; MCF7, read-out: IC50 N) [nM] | IC50 (NCI-H1975) [nM] | IC50 (HCT-116) [nM] | IC50 (K562) [nM] | IC50 (HL-60) [nM] | HCR, hypoxic cytotoxicity ratio: IC50(N)/IC50(H) [1] | IC50 (Capan-1) [nM] | IC50 (DND-41) [nM] | IC50 (LN229) [nM] | IC50 (Z138) [nM] | other results |
| --- | --- | --- | --- | --- | --- | --- | --- | --- | --- | --- | --- | --- | --- | --- | --- | --- |
| N#Cc1c(-c2ccc(Cl)cc2)[n+]([O-])c2ccc(S(N)(=O)=O)cc2[n+]1[O-] [Compound 8b, 3-(4-Chlorophenyl)-7-sulfamoylquinoxaline-2-carbonitrile 1,4-dioxide] | 5 ± 0.4 | 133 ± 12 | 40.3 ± 3.1 | > 10000 | – | – | – | – | – | – | – | – | – | – | – | – |
| COc1cc([C@@H]2c3cc4c(cc3[C@@H](O[C@@H]3O[C@@H]5CO[C@@H](C)O[C@H]5[C@H](O)[C@H]3O)[C@H]3COC(=O)[C@H]23)OCO4)cc(OC)c1O [Etoposide, etoposide, reference compound] | – | – | – | – | – | – | 1100 ± 100 | 2300 ± 100 | 1200 ± 60 | 700 ± 40 | – | 130 ± 10 | 290 ± 10 | 1700 ± 100 | 300 ± 20 | IC50 [2, 4]: 130 to 2300 nM |
| CCOC(=O)c1c(C)[n+]([O-])c2cc(S(N)(=O)=O)ccc2[n+]1[O-] [Compound 7f, 2-(Ethoxycarbonyl)-3-methyl-6-sulfamoylquinoxaline 1,4-dioxide] | 8 ± 0.3 | 56.4 ± 4 | 63 ± 3.1 | > 10000 | 4300 ± 300 | 10500 ± 1200 | 33300 ± 1700 | 2700 ± 100 | 26000 ± 1300 | 32600 ± 1600 | 2.4 | 1700 ± 100 | 10300 ± 500 | 35900 ± 1800 | 3300 ± 1700 | enhancement of tumor cell growth inhibition compared to compound 7e ([2]; Table 4 cell lines): 1.4–40 times; activity against CA IX, in words (hCA IX): did not exhibit any inhibitory activity |
| CC(=O)c1c(C)[n+]([O-])c2cc(S(N)(=O)=O)ccc2[n+]1[O-] [Compound 7g, 2-Acetyl-3-methyl-6-sulfamoylquinoxaline 1,4-dioxide] | 7.4 ± 0.2 | 240 ± 13 | 65.7 ± 2.4 | 42.2 ± 4 | 6900 ± 300 | 7100 ± 200 | 66100 ± 3300 | 69600 ± 3500 | 94800 ± 4700 | 85900 ± 4300 | 1.1 | 38300 ± 1900 | 66900 ± 3300 | > 100000 | 44300 ± 2200 | decrease in activity compared to 2-ethoxycarbonyl analogue 7f ([2]; Table 4 cell lines): 2–25 fold; CA IX expression [3]: dose-dependent reduction in CA IX expression; cleaved PARP (marker of apoptosis) [3]: accumulation of cleaved PARP; decrease in cell survival (A431 skin cancer cells; A431, 50 μM, normoxia, 72 h): approximately 40%; IC50 (A431 skin cancer cells; read-out: IC50 A431, hypoxia): ~11000 nM; IC50 (A431 skin cancer cells; read-out: IC50 A431, normoxia): > 50000 nM |
| CCOC(=O)c1c(-c2ccccc2)[n+]([O-])c2cc(S(N)(=O)=O)ccc2[n+]1[O-] [Compound 7e, 2-(Ethoxycarbonyl)-3-phenyl-6-sulfamoylquinoxaline 1,4-dioxide] | 5.4 ± 0.3 | 252 ± 14 | 42.4 ± 1.9 | 257 ± 14 | 900 ± 60 | 4000 ± 600 | 47400 ± 2300 | > 100000 | 52600 ± 2100 | 52700 ± 2600 | 4.7 | 6000 ± 300 | 28200 ± 1400 | 87000 ± 4300 | 15300 ± 800 | – |
| Nc1n[n+]([O-])c2ccccc2[n+]1[O-] [TPZ, Tirapazamine, reference compound] | – | – | – | – | 4500 ± 1100 | 24200 ± 3300 | – | – | – | – | 5.4 | – | – | – | – | – |
| COc1cccc2c1C(=O)c1c(O)c3c(c(O)c1C2=O)C[C@@](O)(C(=O)CO)C[C@@H]3O[C@H]1C[C@H](N)[C@H](O)[C@H](C)O1 [DOXO, doxorubicin, reference compound] | – | – | – | – | 400 ± 30 | 300 ± 30 | – | – | – | – | 0.7 | – | – | – | – | – |
| NS(=O)(=O)c1ccc2c(c1)[n+]([O-])c(C(F)(F)F)c(C(=O)c1ccccc1)[n+]2[O-] [Compound 7h, 2-Benzoyl-6-sulfamoyl-3-(trifluoromethyl)quinoxaline 1,4-dioxide] | 4.8 ± 0.3 | 143 ± 11 | 51.5 ± 3.2 | > 10000 | 800 ± 50 | 1100 ± 100 | 1900 ± 100 | 1300 ± 80 | 1900 ± 200 | 1800 ± 100 | 1.4 | 1400 ± 70 | 2100 ± 200 | 1400 ± 30 | 1900 ± 100 | IC50 [2, 4]: 1300 to 2100 nM; IC50 ([2]; read-out: IC50 range, all cell lines): 1100 to 2100 nM; higher activity compared to other analogs ([2]; against most tumor cells): 1.5–20 times |
| CC(=O)c1c(C)[n+]([O-])c2ccc(S(N)(=O)=O)cc2[n+]1[O-] [Compound 8g, 2-Acetyl-3-methyl-7-sulfamoylquinoxaline 1,4-dioxide] | – | – | – | – | 2800 ± 400 | 11700 ± 1200 | – | – | – | – | 4.2 | – | – | – | – | – |

Second part, led by results:

| Ki (hCA II) [nM] | Ki (hCA XII) [nM] | Ki (hCA I) [nM] | Ki (hCA IX) [nM] | IC50 ([1]; MCF7, read-out: IC50 H) [nM] | IC50 ([1]; MCF7, read-out: IC50 N) [nM] | IC50 (NCI-H1975) [nM] | IC50 (HCT-116) [nM] | IC50 (K562) [nM] | IC50 (HL-60) [nM] | SMILES | HCR, hypoxic cytotoxicity ratio: IC50(N)/IC50(H) [1] | IC50 (Capan-1) [nM] | IC50 (DND-41) [nM] | IC50 (LN229) [nM] | IC50 (Z138) [nM] | other results |
| --- | --- | --- | --- | --- | --- | --- | --- | --- | --- | --- | --- | --- | --- | --- | --- | --- |
| 4.4 ± 0.1 | 111 ± 9.7 | 60.7 ± 2.6 | > 10000 | 1300 ± 300 | 4800 ± 200 | – | – | – | – | N#Cc1c(-c2ccccc2)[n+]([O-])c2ccc(S(N)(=O)=O)cc2[n+]1[O-] [Compound 8a, 3-Phenyl-7-sulfamoylquinoxaline-2-carbonitrile 1,4-dioxide] | 3.7 | – | – | – | – | – |
| 5.1 ± 0.3 | 178 ± 9 | 53.7 ± 1.5 | 429 ± 21 | 800 ± 200 | 1800 ± 200 | 13900 ± 700 | 34300 ± 1700 | 29700 ± 1500 | 2000 ± 100 | N#Cc1c(-c2ccc(Cl)cc2)[n+]([O-])c2cc(S(N)(=O)=O)ccc2[n+]1[O-] [Compound 7b, 3-(4-Chlorophenyl)-6-sulfamoylquinoxaline-2-carbonitrile 1,4-dioxide] | 2.2 | 1800 ± 100 | 5400 ± 300 | 24000 ± 1200 | 2500 ± 200 | enhancement of cytotoxicity compared to unsubstituted analogue 7a ([2]; all tested cell lines except DND-41): 1.2 to 6.8 times |
| 4.4 ± 0.2 | > 10000 | 38 ± 1.1 | > 10000 | > 25000 | > 25000 | > 100000 | > 100000 | > 100000 | > 100000 | N#Cc1c(-c2ccco2)[n+]([O-])c2cc(S(N)(=O)=O)ccc2[n+]1[O-] [Compound 7c, 3-(Furan-2-yl)-6-sulfamoylquinoxaline-2-carbonitrile 1,4-dioxide] | – | > 100000 | > 100000 | > 100000 | > 100000 | activity against CA XII, in words (hCA XII): inactive; activity against CA IX, in words (hCA IX): complete loss of activity; antiproliferative activity, in words [1]: complete loss of activity |
| – | – | – | – | > 25000 | > 25000 | > 100000 | > 100000 | > 100000 | 72400 ± 3600 | N#Cc1c(-c2cccs2)[n+]([O-])c2cc(S(N)(=O)=O)ccc2[n+]1[O-] [Compound 7d, 6-Sulfamoyl-3-(thiophen-2-yl)quinoxaline-2-carbonitrile 1,4-dioxide] | – | > 100000 | 44800 ± 2200 | 98800 ± 4900 | > 100000 | Ki (hCA II; read-out: Ki hCA II, mean from three experiments, stopped flow CO2 hydrase assay): 4.2 ± 0.1 nM; Ki (hCA I; read-out: Ki hCA I, mean from three experiments, stopped flow CO2 hydrase assay): 41.7 ± 2 nM; activity against CA IX, in words (hCA IX): complete loss of activity; Ki (hCA IX; read-out: Ki hCA IX, mean from three experiments, stopped flow CO2 hydrase assay): > 10000 nM; antiproliferative activity, in words [1]: complete loss of activity |
| 2.7 ± 0.2 | 89 ± 7 | 49.1 ± 3 | 2400 ± 96 | 900 ± 300 | 3500 ± 200 | 19900 ± 900 | 47900 ± 2300 | 10800 ± 500 | 2300 ± 100 | N#Cc1c(-c2ccccc2)[n+]([O-])c2cc(S(N)(=O)=O)ccc2[n+]1[O-] [Compound 7a, 3-Phenyl-6-sulfamoylquinoxaline-2-carbonitrile 1,4-dioxide] | 3.9 | 7500 ± 400 | 800 ± 50 | 38800 ± 1900 | 8700 ± 400 | – |
